Results from different studies.
PROC: Vitamin K-dependent protein C (PROC, Homo sapiens, UniProt P04070)
PFF0160c: Dihydroorotate dehydrogenase (quinone), mitochondrial (PFF0160c, Plasmodium falciparum, UniProt Q08210)
PFF0160c E182D: Dihydroorotate dehydrogenase (quinone), mitochondrial (PFF0160c, Plasmodium falciparum, UniProt Q08210, E182D)

CCOC(=O)c1ccc(OC(=O)CCCCCN=C(N)N)cc1
IC50 (PROC; enzyme activity, inhibitor): 1400 nM

Cc1c(Cc2ccc(C(F)(F)F)nc2)c[nH]c1C(=O)N[C@@H](C)C(N)=O
IC50 (PFF0160c; enzyme activity, inhibitor, absorbance): > 100000 nM

Cc1cc(Nc2ccc3c(c2)CCC3)n2ncnc2n1
IC50 (PFF0160c E182D; enzyme activity, inhibitor, absorbance): > 10000 nM

Cc1ccc(O)c([C@H](CCN(C(C)C)C(C)C)c2ccccc2)c1
IC50 (Kappa-type opioid receptor (OPRK1, Homo sapiens, UniProt P41145); ligand displacement, radioligand): 6710 nM

Cc1nc(Nc2ccc(C(F)(F)F)nc2)c2c(C)noc2n1
IC50 (PFF0160c; enzyme activity, inhibitor, absorbance): 150 nM

CNC(=O)[C@H](C)NC(=O)c1[nH]cc(Cc2ccc(C(F)(F)F)nc2)c1C
IC50 (PFF0160c; enzyme activity, inhibitor, absorbance): 39000 nM

CCCCCNC(=N)N/N=C/c1c[nH]c2ccc(OC)cc12
IC50 (5-hydroxytryptamine receptor 2A (HTR2A, Homo sapiens, UniProt P28223); calcium signal, antagonist, fluorescence): 1500 nM

Cc1nc(NC2CCc3ccc(Cl)cc3C2)c2c(C)noc2n1 (stereo not shown)
IC50 (PFF0160c; enzyme activity, inhibitor, absorbance): 17 nM

CN(C)S(=O)(=O)c1ccc(Sc2ccccc2)c(C(=O)N2CCCC(C(N)=O)C2)c1 (stereo not shown)
IC50 (PFF0160c E182D; enzyme activity, inhibitor, absorbance): 2560 nM

Cc1nc(Nc2ccc(S(F)(F)(F)(F)F)cc2)c2c(C)noc2n1
IC50 (PFF0160c; enzyme activity, inhibitor, absorbance): 36 nM

CC[C@H]1NC(=O)[C@@H]2CSC(=N2)[C@H](Cc2ccccc2)N(C)C(=O)[C@@H]2CCCN2C(=O)[C@H](C(C)C)N(C)C(=O)[C@H](Cc2ccccc2)OC(=O)[C@H](C)[C@@H](C)NC(=O)[C@@H]([C@@H](C)O)NC(=O)[C@@H](CC(C)C)N(C)C(=O)[C@@H]2CSC1=N2
IC50 (PROC; enzyme activity, inhibitor): 62000 nM

Cc1cc(C(C)NC(=O)c2[nH]cc(Cc3ccc(C(F)(F)F)nc3)c2C)n[nH]1 (stereo not shown)
IC50 (PFF0160c; enzyme activity, inhibitor, absorbance): 100 nM

COc1ccccc1C1CN(CCNC(=O)c2nc(C)c[nH]2)Cc2ccccc2O1 (stereo not shown)
IC50 (PFF0160c; enzyme activity, inhibitor, absorbance): 3010 nM

Cc1nc(NC2CCc3ccc(Br)cc3C2)c2c(C)noc2n1 (stereo not shown)
IC50 (PFF0160c; enzyme activity, inhibitor, absorbance): 22 nM

O=S(=O)(O)c1nc2ccccc2[nH]1
IC50 (racE (Bacillus subtilis, UniProt P94556, N75L); enzyme activity, inhibitor, absorbance): 198000 nM

CC1CN(Cc2ccc(-c3ccc(C(=O)NCC4CCCO4)cn3)cc2)CC(C)O1 (stereo not shown)
IC50 (PFF0160c E182D; enzyme activity, inhibitor, absorbance): 3280 nM

Cc1noc2nc(C(F)(F)F)nc(Nc3ccc(S(F)(F)(F)(F)F)cc3)c12
IC50 (PFF0160c; enzyme activity, inhibitor, absorbance): 250 nM

Cc1c(C(=O)NC(C)c2nc[nH]n2)[nH]c(Cl)c1Cc1ccc(C(F)(F)F)nc1 (stereo not shown)
IC50 (PFF0160c; enzyme activity, inhibitor, absorbance): > 100000 nM

COc1ccc(-n2ccnc2SCC(=O)Nc2cc(C)ccc2C)c(OC)c1
IC50 (PFF0160c; enzyme activity, inhibitor, absorbance): 324 nM
